Laboratory results reported in ChEMBL document CHEMBL4619811, “Systematic Investigation of the Permeability of Androgen Receptor PROTACs” (ACS Med Chem Lett, 2020).
The source made the active and inactive calls. No cut-off for these calls is given here.

How the values were obtained:
Albumin = Albumin (Homo sapiens, UniProt P02768); test: Binding affinity to HSA assessed as free fraction by HPLC analysis; format: ADME; settings: isolated protein
[1] = Apparent permeability in pH 7.4 ammonium acetate buffer incubated for 5 hrs by PAMPA; format: ADME
Procedure, shortened: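 Passive permeability by PAMPA, reported as Papp in 10–6 cm s–1. Values under the limit of quantification were flagged as BLQ. Compound recovery in the assay was also determined.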

[2] = Chromatographic hydrophobicity index, log D of the compound at pH 7.4 by HPLC analysis; format: physicochemical; settings: buffer
[3] = Apparent permeability from apical to basolateral side in human Caco2 cells at 10 uM incubated for 120 mins; format: ADME, cell-based; settings: Caco-2
Procedure, shortened: (§1)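 Polarized Caco-2 cell monolayer, permeability measured in both directions (apical to basolateral and basolateral to apical), reported as Papp in 10–6 cm s–1. Efflux ratio taken as the ratio of the directional permeabilities. Compound recovery also determined.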

[4] = molecular target: T1, von Hippel-Lindau disease tumor suppressor/Androgen receptor (Homo sapiens, UniProt P10275+P40337); test: Protac activity at VHL/androgen receptor in human LNCaP cells assessed as induction of androgen receptor protein degradation incubated for 6 hrs by Western blot analysis; format: cell-based
Procedure, shortened: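 Androgen-dependent LNCaP prostate adenocarcinoma cells treated across a concentration range, then AR protein levels normalized and plotted against concentration. DCMAX is the percentage of AR cleared; DC50 is the concentration giving half of DCMAX. At least 5 independent experiments, each in triplicate. Significance by ANOVA with Dunnett's test.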

[5] = Efflux ratio of apparent permeability across basolateral to apical membrane over apical to basolateral membrane in human Caco2 cells at 10 uM incubated for 120 mins; format: ADME, cell-based; settings: Caco-2; procedure, shortened: as §1
[6] = Apparent permeability from basolateral to apical side in human Caco2 cells at 10 uM incubated for 120 mins; format: ADME, cell-based; settings: Caco-2; procedure, shortened: as §1
[7] = molecular target: T1, von Hippel-Lindau disease tumor suppressor/Androgen receptor; test: Protac activity at VHL/androgen receptor in human LNCaP cells assessed as induction of androgen receptor protein degradation incubated for 6 hrs by Western blot analysis relative to control; format: cell-based
Procedure, shortened: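 LNCaP cells (androgen-dependent human prostate adenocarcinoma) were exposed to a concentration series of PROTAC. AR protein levels were normalized and plotted against PROTAC concentration. DCMAX is the percentage of AR cleared, and DC50 is the concentration clearing half of DCMAX. Data come from at least 5 independent experiments run in triplicate, with ANOVA (Dunnett's) for significance.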
Target sequence in this assay (P10275 whole entry, looked up): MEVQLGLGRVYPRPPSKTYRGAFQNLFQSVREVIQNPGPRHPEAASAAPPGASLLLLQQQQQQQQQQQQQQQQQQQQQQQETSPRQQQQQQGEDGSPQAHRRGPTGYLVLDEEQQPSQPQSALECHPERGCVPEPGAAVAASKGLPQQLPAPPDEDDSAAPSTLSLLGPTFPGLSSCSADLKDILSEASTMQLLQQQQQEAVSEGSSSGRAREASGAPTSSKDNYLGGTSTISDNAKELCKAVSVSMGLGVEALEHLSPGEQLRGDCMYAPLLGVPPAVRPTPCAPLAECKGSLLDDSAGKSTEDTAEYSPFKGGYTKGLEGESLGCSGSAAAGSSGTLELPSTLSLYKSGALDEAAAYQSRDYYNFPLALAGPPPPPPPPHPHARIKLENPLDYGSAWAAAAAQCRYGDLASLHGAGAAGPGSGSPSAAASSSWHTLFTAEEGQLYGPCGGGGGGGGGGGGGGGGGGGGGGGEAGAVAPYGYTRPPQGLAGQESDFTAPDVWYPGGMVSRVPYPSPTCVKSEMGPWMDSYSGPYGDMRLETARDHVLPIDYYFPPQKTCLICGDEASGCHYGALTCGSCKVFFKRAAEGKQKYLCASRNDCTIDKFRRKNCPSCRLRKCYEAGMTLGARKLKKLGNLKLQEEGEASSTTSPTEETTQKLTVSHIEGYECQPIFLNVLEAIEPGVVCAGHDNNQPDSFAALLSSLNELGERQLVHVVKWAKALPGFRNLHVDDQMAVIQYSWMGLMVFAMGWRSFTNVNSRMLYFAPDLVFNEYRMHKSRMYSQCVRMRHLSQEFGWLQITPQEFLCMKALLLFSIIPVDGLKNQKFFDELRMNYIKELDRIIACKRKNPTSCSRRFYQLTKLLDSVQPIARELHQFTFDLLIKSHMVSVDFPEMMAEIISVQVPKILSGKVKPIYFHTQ
Target sequence in this assay (P40337 whole entry, looked up): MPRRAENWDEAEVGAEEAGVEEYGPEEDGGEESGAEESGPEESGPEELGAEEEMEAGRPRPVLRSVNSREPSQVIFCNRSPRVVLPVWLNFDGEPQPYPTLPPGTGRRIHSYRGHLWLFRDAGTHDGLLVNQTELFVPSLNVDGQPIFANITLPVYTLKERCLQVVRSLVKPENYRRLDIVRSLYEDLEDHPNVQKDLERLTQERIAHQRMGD

[8] = molecular target: T1, von Hippel-Lindau disease tumor suppressor/Androgen receptor; test: Protac activity at VHL/androgen receptor in human LNCaP cells assessed as induction of androgen receptor protein degradation at 1 uM incubated for 6 hrs by Western blot analysis relative to control; format: cell-based
Target sequence in this assay (P10275 whole entry, looked up): as the sequence (P10275 whole entry, looked up) above
Target sequence in this assay (P40337 whole entry, looked up): as the sequence (P40337 whole entry, looked up) above

Albumin, sequence (P02768 whole entry): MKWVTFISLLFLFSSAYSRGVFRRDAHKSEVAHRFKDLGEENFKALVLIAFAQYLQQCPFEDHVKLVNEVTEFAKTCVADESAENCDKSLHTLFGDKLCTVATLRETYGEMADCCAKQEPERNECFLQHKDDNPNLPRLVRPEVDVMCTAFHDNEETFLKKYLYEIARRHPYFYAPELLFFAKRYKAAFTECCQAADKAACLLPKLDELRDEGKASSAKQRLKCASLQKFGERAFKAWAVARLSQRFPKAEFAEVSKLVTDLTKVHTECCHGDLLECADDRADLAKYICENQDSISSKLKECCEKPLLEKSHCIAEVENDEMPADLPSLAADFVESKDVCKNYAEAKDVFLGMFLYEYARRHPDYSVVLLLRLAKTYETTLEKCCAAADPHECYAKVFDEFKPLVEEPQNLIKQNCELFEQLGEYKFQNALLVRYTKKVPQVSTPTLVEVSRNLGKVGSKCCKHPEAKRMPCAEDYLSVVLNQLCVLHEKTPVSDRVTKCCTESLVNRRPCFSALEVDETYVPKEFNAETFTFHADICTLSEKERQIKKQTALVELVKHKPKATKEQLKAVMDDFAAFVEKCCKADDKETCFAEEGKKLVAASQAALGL

| SMILES | Activity (Albumin) | Papp at 5 h [1] | CHI [2] | Papp A→B at 2 h, 10 µM [3] | efflux ratio at 2 h, 10 µM [5] | Papp B→A at 2 h, 10 µM [6] | further results |
| --- | --- | --- | --- | --- | --- | --- | --- |
| Cc1ncsc1-c1ccc(CNC(=O)[C@@H]2C[C@@H](O)CN2C(=O)[C@@H](NC(=O)COCCCCCOc2ccc(C(=O)N[C@H]3C(C)(C)[C@H](Oc4ccc(C#N)c(C(F)(F)F)c4)C3(C)C)cc2)C(C)(C)C)cc1 | 7% | < 1 ×10⁻⁶ cm/s | 6.7 | – | – | – | – |
| CC1(C)C(=O)N(c2ccc(C#N)c(C(F)(F)F)c2)C(=S)N1c1ccc(OCCOCCOCCOCCOc2cccc3c2C(=O)N(C2CCC(=O)NC2=O)C3=O)cc1 (stereo not drawn) | – | < 1 ×10⁻⁶ cm/s | – | 1.7 ×10⁻⁶ cm/s | 8.4 | 14.1 ×10⁻⁶ cm/s | Activity [4]: inactive |
| CC1(C)C(=O)N(c2ccc(C#N)c(C(F)(F)F)c2)C(=S)N1c1ccc(OCCOCCOCCOCCOc2cccc3c2CN([C@H]2CCC(=O)NC2=O)C3=O)cc1 | – | – | – | – | – | – | DC50 [4]: 10 nM; %max [7]: 33% |
| CC(O)(COc1ccc(OCCOCCOCCOCCOc2cccc3c2C(=O)N(C2CCC(=O)NC2=O)C3=O)cc1)C(=O)Nc1ccc(C#N)c(C(F)(F)F)c1 (stereo not drawn) | – | 0.3 ×10⁻⁶ cm/s | – | – | – | – | – |
| N#Cc1ccc(N2CCC[C@@H]2C(O)CO)cc1C(F)(F)F (stereo partly drawn) | > 5% | 13.3 ×10⁻⁶ cm/s | – | – | – | – | – |
| Cc1ncsc1-c1ccc(CNC(=O)[C@@H]2C[C@@H](O)CN2C(=O)[C@@H](NC(=O)COCC(F)(F)C(F)(F)C(F)(F)COCCCOc2ccc(N3C(=S)N(c4ccc(C#N)c(C(F)(F)F)c4)C(=O)C3(C)C)cc2)C(C)(C)C)cc1 | 7% | < 1 ×10⁻⁶ cm/s | 6.3 | 0.26 ×10⁻⁶ cm/s | < 3 | < 0.79 ×10⁻⁶ cm/s | – |
| Cc1ncsc1-c1ccc(CNC(=O)[C@@H]2C[C@@H](O)CN2C(=O)[C@@H](NC(=O)CCOCCOCCOCCOc2ccc(N3C(=S)N(c4ccc(C#N)c(C(F)(F)F)c4)C(=O)C3(C)C)cc2)C(C)(C)C)cc1 | 11% | < 1 ×10⁻⁶ cm/s | 5.1 | < 0.69 ×10⁻⁶ cm/s | > 12 | 2.6 ×10⁻⁶ cm/s | – |
| O=C1CCC(N2C(=O)c3cccc(O)c3C2=O)C(=O)N1 (stereo not drawn) | > 5% | 2 ×10⁻⁶ cm/s | 0.4 | – | – | – | Activity [8]: 23% |
| CN1C(=O)N(c2ccc(C#N)c(C(F)(F)F)c2)C(=O)C1(C)c1ccc(O)cc1 (stereo not drawn) | > 5% | 8.3 ×10⁻⁶ cm/s | 4.4 | – | – | – | – |
| Cc1ncsc1-c1ccc(CNC(=O)[C@@H]2C[C@@H](O)CN2C(=O)[C@@H](NC(=O)COCCCOCCCCOc2ccc(N3C(=S)N(c4ccc(C#N)c(C(F)(F)F)c4)C(=O)C3(C)C)cc2)C(C)(C)C)cc1 | 10% | < 1 ×10⁻⁶ cm/s | 6 | < 27 ×10⁻⁶ cm/s | > 0.5 | 1.4 ×10⁻⁶ cm/s | – |
| Cc1ncsc1-c1ccc(CNC(=O)[C@@H]2C[C@@H](O)CN2C(=O)[C@@H](NC(=O)COCCCOCCCCCOc2ccc(N3C(=S)N(c4ccc(C#N)c(C(F)(F)F)c4)C(=O)C3(C)C)cc2)C(C)(C)C)cc1 | 9% | < 1 ×10⁻⁶ cm/s | 6.3 | 0.35 ×10⁻⁶ cm/s | 0.7 | 0.24 ×10⁻⁶ cm/s | – |
| CN1C(=O)N(c2ccc(C#N)c(C(F)(F)F)c2)C(=O)C1(C)c1ccc(OCCOCCOCCOCCOc2cccc3c2CN([C@H]2CCC(=O)NC2=O)C3=O)cc1 (stereo partly drawn) | – | 0.3 ×10⁻⁶ cm/s | – | – | – | – | – |
| OC12CC3CC(CC(C3)C1)C2 | > 5% | – | 7.9 | – | – | – | Activity [8]: 18% |
| Cc1ncsc1-c1ccc(CNC(=O)[C@@H]2C[C@@H](O)CN2C(=O)[C@@H](NC(=O)CCOCCOCCOc2ccc(C(=O)N[C@H]3C(C)(C)[C@H](Oc4ccc(C#N)c(C(F)(F)F)c4)C3(C)C)cc2)C(C)(C)C)cc1 | 8% | < 1 ×10⁻⁶ cm/s | 5.8 | – | – | – | – |
| CC1(C)C(=O)N(c2ccc(C#N)c(C(F)(F)F)c2)C(=S)N1c1ccc(OCCOCCOCCOCCOC23CC4CC(CC(C4)C2)C3)cc1 | – | < 1 ×10⁻⁶ cm/s | – | 0.15 ×10⁻⁶ cm/s | 1.5 | 0.22 ×10⁻⁶ cm/s | – |
| Cc1ncsc1-c1ccc(CNC(=O)[C@@H]2C[C@@H](O)CN2C(=O)[C@@H](NC(=O)COCC(F)(F)COc2ccc(-c3ccc(N4C(=S)N(c5ccc(C#N)c(C(F)(F)F)c5)C(=O)C4(C)C)cc3)cc2)C(C)(C)C)cc1 | 6% | < 1 ×10⁻⁶ cm/s | 6.1 | – | – | – | – |
| CC(O)(COc1ccc(OCCOCCOCCOCCOc2cccc3c2CN([C@H]2CCC(=O)NC2=O)C3=O)cc1)C(=O)Nc1ccc(C#N)c(C(F)(F)F)c1 (stereo partly drawn) | – | 0.4 ×10⁻⁶ cm/s | – | – | – | – | – |
| CC(O)(COc1ccc(O)cc1)C(=O)Nc1ccc(C#N)c(C(F)(F)F)c1 (stereo not drawn) | > 5% | 1.4 ×10⁻⁶ cm/s | 4 | – | – | – | Activity [8]: 23% |
| N#Cc1ccc(N2CCC[C@@H]2C(O)COCCOCCOCCOCCOC23CC4CC(CC(C4)C2)C3)cc1C(F)(F)F (stereo partly drawn) | – | 2.3 ×10⁻⁶ cm/s | – | – | – | – | – |
| Cc1ncsc1-c1ccc(CNC(=O)[C@@H]2C[C@@H](O)CN2C(=O)[C@@H](NC(=O)COCCCOCC(F)(F)C(F)(F)COc2ccc(N3C(=S)N(c4ccc(C#N)c(C(F)(F)F)c4)C(=O)C3(C)C)cc2)C(C)(C)C)cc1 | 7% | < 1 ×10⁻⁶ cm/s | 6.1 | 0.33 ×10⁻⁶ cm/s | > 3 | 0.33 ×10⁻⁶ cm/s | – |
| Cc1ncsc1-c1ccc(CNC(=O)[C@@H]2C[C@@H](O)CN2C(=O)[C@@H](NC(=O)COCCCOc2ccc(-c3ccc(N4C(=S)N(c5ccc(C#N)c(C(F)(F)F)c5)C(=O)C4(C)C)cc3)cc2)C(C)(C)C)cc1 | 7% | < 1 ×10⁻⁶ cm/s | 6.2 | – | – | – | – |
| CC1(C)C(=O)N(c2ccc(C#N)c(C(F)(F)F)c2)C(=S)N1c1ccc(O)cc1 | > 5% | 4.6 ×10⁻⁶ cm/s | 5 | – | – | – | – |
| O=C1CC[C@H](N2Cc3c(O)cccc3C2=O)C(=O)N1 | > 5% | – | 0.2 | – | – | – | – |
